Screening data (PubChem BioAssay)
MrgX1 PAM = human MrgX1 positive allosteric modulation, primary screen | MrgX1-HEK293, Fluo-4 calcium flux, FDSS; hits give high values | B-score at 10 µM | 310,000 tested, 0.63% active | AID 588675;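 active = plate-corrected calcium response at least 3 library SD above typical, normal starting fluorescence, not activating the receptor alone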;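 also: compound read alongside a low EC10 to EC30 dose of BAM8-22 agonist; peak minus trough fluorescence over baseline measured at the second addition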
Target sequence (Q96LB2 whole entry, looked up): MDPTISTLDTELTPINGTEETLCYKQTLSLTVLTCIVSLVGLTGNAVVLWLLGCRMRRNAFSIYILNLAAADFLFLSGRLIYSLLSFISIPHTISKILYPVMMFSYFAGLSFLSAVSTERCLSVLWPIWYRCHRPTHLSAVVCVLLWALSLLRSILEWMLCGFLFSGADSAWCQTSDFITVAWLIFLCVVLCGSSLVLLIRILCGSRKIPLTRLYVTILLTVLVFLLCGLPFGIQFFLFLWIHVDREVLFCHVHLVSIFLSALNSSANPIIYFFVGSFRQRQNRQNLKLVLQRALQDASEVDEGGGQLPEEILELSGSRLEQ
RGS4 act = potentiators or activators of RGS4; HEK293 M3R/inducible RGS4, carbachol calcium flux Fluo4; hits give low values; B-score at 10 µM; 310,000 tested, 0.92% active; AID 463111;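 active = B-score of the integrated calcium signal more than 4 SD below the library mean, with starting fluorescence not abnormally high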;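 also: negative B-score means reduced calcium response which marks RGS4 activation or potentiation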
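test system = HEK293 cells with stable M3R and inducible RGS4 | schedule = recording 10 s baseline at 1 Hz, 100 s post-agonist | technique = Fluo4-AM (2 µM) calcium-flux fluorescence, kinetic read | measure = Agonist-evoked peak-minus-minimum fluorescence over baseline, integrated ratio, B score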
RGS4 block = inhibitors of human RGS4; HEK293 M3R/RGS4 inducible, Fluo-4 calcium flux; hits give high values; triggered by carbachol at its EC20; B-score at 10 µM; 310,000 tested, 0.45% active;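 active = B-score, a plate-corrected calcium signal, over three deviations above library mean, with baseline fluorescence within five deviations of library mean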;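 also: RGS4 expression induced by doxycycline in cells with stable M3 receptor; B-score is computed from the integrated fluorescence ratio over baseline after carbachol; higher B-score means a larger calcium signal and so more RGS4 inhibition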
Target sequence (P49798 whole entry, looked up): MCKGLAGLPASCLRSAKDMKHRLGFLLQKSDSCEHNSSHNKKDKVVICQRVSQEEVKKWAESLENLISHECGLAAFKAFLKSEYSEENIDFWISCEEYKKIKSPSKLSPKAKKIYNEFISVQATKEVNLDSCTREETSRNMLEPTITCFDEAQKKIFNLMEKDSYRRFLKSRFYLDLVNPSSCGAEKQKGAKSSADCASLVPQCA
MrgX1 agonist = human MrgX1 receptor agonism, primary screen; MrgX1-HEK293 cells, Fluo-4 calcium fluorescence, agonist mode; hits give high values; B-score at 10 µM; 310,000 tested, 0.44% active;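 active = calcium response B-score plate-corrected fluorescence ratio at least 3 library SD, with starting fluorescence B-score inside 5 SD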
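Material: MrgX1-expressing HEK293 cells / Dosing: compound as first of three additions / Incubation: overnight seeding, then 1 h dark dye loading / Signal: Fluo-4 NW calcium fluorescence / Evaluation: B-scored fluorescence response ratio / Benchmarks: positive and negative control wells on each plate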
MrgX1 antag = antagonists of human MrgX1 receptor; Q96LB2; B-score at 10 µM; AID 588676; 310,000 tested, 1.3% active; MRGX1-HEK293 calcium flux, Fluo-4, BAM8-22 antagonism; hits give low values;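 active = calcium-response B-score plate-corrected more than 3 library SD below zero, starting fluorescence within 5 deviations, no agonist response on first addition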;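 also: peak minus trough fluorescence over baseline after final BAM8-22 challenge near maximal dose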
The depositor's hits bear a star; i = inactive; . = no result shown. Most compounds without a hit are left out; they make up all but 3.5% or so of the library.

SMILES	MrgX1 PAM	RGS4 act	RGS4 block	MrgX1 agonist	MrgX1 antag
CCN1C(=O)/C(=C/C=C2\N(CC)c3cc(S(=O)(=O)N(C)C)ccc3N2c2ccccc2)SC1=S	i	i	i	36*	i
CCC(O)(CCN1CCCCC1)c1ccccc1 (centres undefined)	i	-7*	i	i	i
N=C1S/C(=C\c2ccco2)C(=O)N1c1nccs1	i	i	i	48*	i
Cc1ccc(-c2csc(NC(=O)C3=NN(c4ccccc4)C(=O)CC3)n2)cc1	i	i	i	i	-4.8*
O=C(NNC(=S)NC(=O)c1cccc([N+](=O)[O-])c1)c1ccc(Br)cc1	i	-8.3*	i	93*	i
COCCn1c(C)cc(C(=O)COC(=O)CNC(=O)c2ccccc2)c1C	i	i	i	i	-5*
COc1cc(/C=C2\SC(N)=NC2=O)cc(Cl)c1O	i	i	i	30*	i
O=C(Nc1cnccn1)c1ccc(Cl)cc1	i	i	i	i	i
COCCC(=O)N1CCC(Oc2ccc(C(=O)NCc3cccc(C)n3)cc2)CC1	i	i	i	i	i
Cc1ccc(N(Cc2cc3ccccc3[nH]c2=O)C(=O)c2ccco2)c(C)c1	i	i	i	i	i
CN(C)CCOC(c1ccccc1)c1ccccc1 (tested in a mixture with another compound)	i	i	i	i	i
CCc1cc(-c2[nH]ncc2-c2ccc3c(c2)OCO3)c(O)cc1O	i	i	i	i	i
COc1ccccc1NC(=O)/C(C#N)=C/c1ccncc1	i	i	i	i	i
CCOc1ccc(C(=O)NCC(=O)N2CCN(C/C=C/c3ccccc3)CC2)cc1OCC	i	-7.2*	i	i	i
CN1CCN(/N=C/c2c3ccccc3c(Cl)c3ccccc23)CC1	9.3*	i	i	i	i
CCc1nc(SCC(=O)c2ccccc2)c2c(=O)n(C)c(=O)n(C)c2n1	i	i	i	i	i
CCOc1ccccc1/C=C(/NC(=O)c1ccccc1)C(=O)N(CC)CC	i	i	i	i	i
O=C1N=C(N2CCc3ccccc3C2)S/C1=C\c1cccc(O)c1	i	-8.3*	i	i	i
COC(=O)CC1C(=O)NCCN1C(=O)Nc1ccc(Cl)cc1 (centres undefined)	i	i	i	i	i
Cn1nc(NC(=O)CC23CC4CC(CC(C4)C2)C3)c2c(F)cccc21	i	i	i	i	i
Cc1ccccc1CSCC(=O)NCCSc1ccccn1	i	i	i	i	i
Cc1ccc(NC(=O)CSc2ncc3ccccn23)cc1C	i	-7.5*	i	i	i
CCOC(=O)Cn1ccc(-c2ccccc2)c(C#N)c1=O	i	i	i	i	i
CCOc1cc(N)c(Cl)cc1C(=O)NCC1CN(Cc2ccc(F)cc2)CCO1 (centres undefined)	i	i	i	i	-8.6*
Cc1cccc(NC(=O)CC(=O)Nc2cccc(C)c2)c1	i	i	i	i	i
SMILES	MrgX1 PAM	RGS4 act	RGS4 block	MrgX1 agonist	MrgX1 antag
COC(=O)C1=C(C)Nc2[nH]c(=S)[nH]c(=O)c2C1c1ccc(O)cc1 (centres undefined)	i	i	i	i	i
CCN(CC)S(=O)(=O)c1ccc(N=Cc2c(C)c(C#N)c(=O)n(C)c2O)cc1	i	i	i	i	i
COc1cc(/C=N/NC(=O)C(=O)N2CCCC2)ccc1O	i	i	i	i	-6.7*
O=C(c1cccc(C(=O)N(c2ccccn2)C2CCCCC2)c1)N(c1ccccn1)C1CCCCC1	i	i	i	i	-6.8*
COCCNC(=O)c1cc2nc(-c3ccc(F)cc3)cc(C(F)(F)F)n2n1	i	i	i	i	i
O=C(NN=C1CCCCCCC1)c1ccc2ccccc2n1	i	i	i	i	i
Cc1cc2oc(=O)cc(CN(C)Cc3ccccc3)c2cc1C(C)C	i	i	i	i	i
Cn1nc(-c2ccc(Cl)cc2)nc2c(=O)n(C)c(=O)nc1-2	i	i	i	i	-4.6*
N#Cc1nccnc1S(=O)(=O)c1cccs1	i	-7.8*	i	i	i
CCCc1c(C(=O)N/N=C/c2ccccc2C(F)(F)F)nnn1-c1nonc1N	i	i	i	i	i
CC(NS(=O)(=O)c1ccc([N+](=O)[O-])cc1)C(=O)NN (centres undefined)	i	i	i	i	i
Cn1c(C(=O)O)cnc1Sc1ncc(C(F)(F)F)cc1Cl	i	i	i	i	i
CCc1ccc2oc(=O)cc(CN3CCOCC3)c2c1	i	i	i	i	i
COc1ccc(CC(=O)Nc2cccc(-c3nnc(-c4ccco4)o3)c2)cc1	i	i	i	i	i
COC(=O)C1=C(C)NC(=O)/C1=C\N(C)C	i	i	i	i	i
CC1=NN(c2ccc(Br)cc2)C(=O)/C1=C/c1cccs1	14*	i	i	i	i
NNC(=O)CCn1c2ccccc2c2ccccc21	i	i	i	i	i
CCn1c2ccc(C)cc2c2nnc(NN)nc21	i	i	i	29*	i
CN1CCN(c2ccccc2/C=C2/C(=O)Nc3ccccc32)CC1	i	-8.5*	i	i	i
Cc1ccc(S(=O)(=O)O/N=C2\CCCc3ccccc32)cc1	i	i	i	i	i
CCN(Cc1ccccc1)C(=O)c1cc(S(=O)(=O)N2CCOCC2)cn1C	i	i	i	i	i
Cc1cccc(C(=O)Nc2scc(CC(C)C)c2C(=O)O)c1	i	i	i	i	i
COC(=O)CC1=C(C(=O)OC)C(c2ccncc2)C(C#N)=C(N)O1 (centres undefined)	i	i	i	i	i
CNC[C@H](Cc1ccccc1)NC[C@@H](Cc1cccc2ccccc12)NCCc1ccc(C)cc1	i	-8.2*	i	i	i
CCc1nnc(NS(=O)(=O)c2ccc(NC(=S)NC(=O)/C=C/c3ccc(C(C)C)cc3)cc2)s1	i	-9.7*	i	i	i
Cc1cc(C2(c3ccc(O)c(C)c3)C(=O)Nc3ccccc32)ccc1O	i	i	i	i	i
O=C(O)Cc1sc(N/N=C\c2ccncc2)nc1-c1ccccc1	i	i	i	i	-5.8*
